ABCG2 block = blocks JC-1 efflux by human ABCG2 transporter; Q9UNQ0; IgMXP3 cells, flow cytometry; inhibition, % at 6.6 µM; 190,000 tested, 0.1% active; AID 1325;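 active means inhibition above 80%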;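 further: 0% = DMSO and 100% = nicardipine control wells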
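Assay system – ABCG2 IgMXP3 and barcoded ABCB1 CCRF-Adr cell mix · Input – 3 million cells/mL in well · Reagent – JC-1 fluorescent substrate · Compound – single test compound dose, 6.6 µM final · Timing – 10 min exposure at 25 °C with rotation, no wash · Detection – flow cytometry of retained JC-1 fluorescence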
WT yeast gro inh = growth inhibition of WT yeast, mitochondrial fusion screen | 190,000 tested, 2.1% active | inhibition, % at 10 µM | mitochondrial fusion phenotypic screen, WT strain; in the data active means inhibition above about 58%; tested in S. cerevisiae
RAM network inh = inhibitors of the yeast RAM network; S. cerevisiae dse1pr::URA3 reporter, 5-FOA growth OD615, 2 d; analog-sensitive cbk1-as2 kinase mutant strain; inhibition, % at 50 µM; 190,000 tested, 1.8% active;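 active means inhibition above a set limit, 3 SD over mean compound inhibition, cut at about 8.4% in these data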;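 further: 0% = DMSO-only wells with no growth and 100% = 10 µM 1-NA-PP1 full growth; inhibition rescues growth on 5-FOA so higher OD means more RAM inhibition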
Lmaj promast = Leishmania major promastigote growth inhibition | AID 1063 | Leishmania major promastigotes, resazurin fluorescence viability | 200,000 tested, 9% active | inhibition, % at 10 µM; in the data active means inhibition above about 50%;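 further: promastigotes grown with compound for 44 hours at 28 °C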
ABCB1 block = blocks JC-1 efflux by human ABCB1 transporter. P08183. CCRF-Adr cells, flow cytometry. inhibition, % at 6.6 µM. 190,000 tested, 0.067% active. AID 1326; in the data active means inhibition above about 40%;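 further: 0% = vehicle and 100% = reference inhibitor; higher value means more JC-1 retained so stronger ABCB1 efflux block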
Starred values were filed as active, the others as inactive; x = no result given. Rows were chosen to be rich in hits. Some 12% of all compounds tested hit in one or more screens of this group.

SMILES	ABCG2 block	WT yeast gro inh	RAM network inh	Lmaj promast	ABCB1 block
Cc1cc(-c2cc(-c3ccc(Cl)cc3)nc(N)c2C#N)co1	-2.0	4.5	2.9	62.3*	-0.7
COc1cc(OC)c(OC)cc1C#N	2.6	0.7	0.0	-8.6	0.3
CN1CCN(c2ccc(NC(=O)c3ccc(C#N)cc3F)cc2Cl)CC1	6.1	4.3	-0.4	0.9	0.0
COC(=O)c1ccc(NC(=O)C2CCCN2S(=O)(=O)c2ccc(OC)cc2)cc1 (centres undefined)	7.6	-0.6	1.5	57.6*	2.4
O=C(Nc1ccc(Cc2ccncc2)cc1)c1cccc([N+](=O)[O-])c1	28.2	16.2	0.9	73.8*	1.3
COc1cccc(C(=O)N/N=C/C(Br)=C/c2ccccc2)c1	-2.5	48.2	-1.3	48.0	-0.8
CCc1ccc(/C=C2\SC(=S)N(CCCC(=O)Nc3ccccn3)C2=O)cc1	8.4	-4.9	3.9	-2.5	2.4
O=C1c2ccccc2CCC12N=NCC2c1ccc(Cl)cc1 (centres undefined)	1.0	6.0	1.9	-1.0	0.1
C/C(=N\NC(=O)c1ccccc1NC(=O)c1ccc(Cl)cc1)c1ccncc1	11.8	98.3	-1.8	7.4	1.6
Cc1[nH]c2ccccc2c1C(=O)NS(=O)(=O)Nc1ccc(Cl)cc1	1.2	-13.2	3.2	-10.8	-0.2
CCN(CC)S(=O)(=O)c1cccc(NC(=O)c2cc3ccccc3o2)c1	36.5	25.3	5.8	80.9*	2.4
CCNC(=S)N(Cc1ccco1)Cc1cc2cc(OCC)ccc2[nH]c1=O	6.1	5.0	9.7*	33.1	0.6
O=C(NC(NC1CCS(=O)(=O)C1)C(=O)c1cccs1)c1ccccc1 (centres undefined)	-0.4	12.7	0.2	-4.6	-0.1
CC(NC(=S)NCCCN1CCOCC1)C1CC2CCC1C2 (centres undefined)	0.4	59.4*	0.1	87.0*	0.0
COc1cnc(-c2ccccn2)nc1Oc1ccc(Cl)cc1	0.5	37.7	0.0	71.2*	-0.2
O=C(NC1CCCCC1)C(c1ccccn1)N(C(=O)c1csnn1)C1CCCCC1 (centres undefined)	0.4	6.9	1.4	-2.6	0.5
C=CCOc1ccc(C2C(C(=O)c3ccco3)=C(O)C(=O)N2c2nnc(C)s2)cc1 (centres undefined)	2.9	-4.3	5.4	-12.4	0.5
Cc1ccc(S(=O)(=O)Nc2ccc(-c3csc(-c4ccccc4)n3)cc2)cc1	-2.8	32.6	4.3	4.1	-0.5
Cc1cc(C)c2nc(NC(=O)[C@@H](NC(=O)c3cccc(S(=O)(=O)N4CCOCC4)c3)C(C)C)sc2c1	14.0	10.1	4.7	96.7*	3.6
Cc1cc(C)c(N2CCN(S(=O)(=O)N3CCCCCC3)CC2)c(C)c1	2.0	60.7*	11.0*	4.8	1.0
O=C(CNC(=O)c1cccs1)NCCN1CCC(Cc2ccccc2)CC1	-0.7	-2.9	0.4	5.5	0.2
COc1ccc(C2C(C#N)=C(N)Oc3n[nH]c(C)c32)cc1CSc1ccccn1 (centres undefined)	3.4	-7.0	-0.3	97.6*	0.2
CCCC(CCC)C(=O)NC1CCN(Cc2ccccc2)CC1	-0.3	-5.3	0.9	88.0*	-0.1
O=C(CCl)N(c1ccccc1)c1ccccc1	5.9	-11.5	0.1	77.2*	0.8
O=C(Nc1ccccc1-c1ccccc1)c1ccc(NC(=O)c2ccco2)cc1	3.4	x	5.7	14.5	0.9
COc1ccc(OCCN2CCN(C3CC(=O)N(CCC(C)C)C3=O)CC2)cc1 (centres undefined)	0.3	-4.5	1.7	91.9*	0.3
Cc1ccccc1C(=O)NCCN1CCOCC1	2.6	-6.0	0.6	5.0	1.1
Cc1cc(C)cc(NC(=S)N(Cc2ccc(Br)cc2)Cc2ccc(C(=O)O)cc2)c1	0.3	79.2*	3.0	3.0	0.1
CCOc1ccc(C2=NNC(c3cccs3)=Nc3ccc(OC)cc32)cc1OCC	3.7	14.1	4.0	67.0*	0.7
Cc1ccc(C2CC(C(F)(F)F)n3nc(C(=O)Nc4c(C)n(C)n(-c5ccccc5)c4=O)cc3N2)cc1 (centres undefined)	8.1	-4.7	9.9*	-9.3	0.1
